Reference: PubChem BioAssay AID493091 (Sanford-Burnham Center for Chemical Genomics, 2011)
Where “and” joins values, the source holds several entries; their conditions need not be identical. Equal values may be shown once. Hit rate of the full screen: of about 340,000 compounds, about 3,000 (0.88%) were called active.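 The calls were made as follows: active = inhibition above about 50% at 20 µM (limit read from the data); inactive = the rest.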 For the sample, actives were picked, then their nearest neighbours and some compounds at random. Some structures have more than one record in an assay (separate samples or runs), and their calls can disagree.

What follows are compounds tested against Carboxy-terminal domain RNA polymerase II polypeptide A small phosphatase 1 (Homo sapiens) (UniProt Q9GZU7) (assay: Scp-1 phosphatase inhibitors, primary screen, biochemical, colorimetric, uHTS (AID 493091;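 also: plate controls were DMSO wells with enzyme for no effect and wells lacking enzyme for full effect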)). Conditions: Recombinant Scp1, phosphopeptide, malachite green phosphate absorbance; at 20 µM; stronger effect = higher value.
Sequence of Carboxy-terminal domain RNA polymerase II polypeptide A small phosphatase 1 (Homo sapiens) (Q9GZU7 76-261 limits assumed): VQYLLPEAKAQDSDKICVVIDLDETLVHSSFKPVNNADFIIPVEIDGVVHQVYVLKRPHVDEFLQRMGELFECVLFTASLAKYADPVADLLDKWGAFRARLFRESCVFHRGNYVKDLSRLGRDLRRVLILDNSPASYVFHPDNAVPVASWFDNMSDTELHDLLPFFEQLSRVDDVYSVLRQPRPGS
In short: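 Assay system: SCP-1 catalytic fragment, aa 76-261 | Buffer or medium: Tris acetate buffer pH 5.5 with MgCl2 and Tween-20 | Compound: One concentration, 20 µM, with 1.0% DMSO | Also added: Phospho 17-mer peptide substrate | Signal: Absorbance at 630 nm | Incubation: 45 min enzyme reaction at room temperature | Measure: % inhibition of SCP-1 phosphate liberation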
With `COc1ccc(/C=C/C(=O)OCC(=O)NC2CCCCCC2)cc1OC` the inhibition was 53% (active).
With `CC(=O)Nc1ccc(NC(=O)CSc2nnc(C3CC3)n2-c2ccccc2)cc1` the inhibition was 3.64% (inactive).
`Cc1ccc(C(=O)N/N=C/c2cccc3ccccc23)cn1` was tested, and the inhibition was 0.35% (inactive).
In the case of `COc1cc(/C=C/C(=O)OCC(=O)NC2CC2)cc(OC)c1OC`, the inhibition is reported as 8.5% (inactive).
For `O=C(CNCc1cccs1)Nc1cc(S(=O)(=O)N2CCCC2)ccc1Cl`, the inhibition was 1.26% (inactive).
`CCS(=O)(=O)N1CCCC(C(=O)NCCCN(C)Cc2ccccc2)C1` (stereo not given) was tested, and the inhibition was -3.41% (inactive).
With `CC(CC(=O)Nc1ccccc1)n1ccnc1` (stereo not given) the inhibition was -3.02% (inactive).
`CCOC(=O)c1sc(NC(=O)CSc2nc(C)cc(C(F)(F)F)n2)c(C#N)c1C` was tested, and the inhibition was -3.8% (inactive).
`CCCCCN(C(=O)CCC(=O)OCC(=O)NC1CCC(C)CC1)c1c(N)n(CCCC)c(=O)[nH]c1=O` (stereo not given) was tested, and the inhibition was 3.11% (inactive).
`COc1cc(/C=N/NC(=O)c2cc(-c3ccccc3C)nc3ccccc23)cc(OC)c1O` was tested, and the inhibition was -6.97% (inactive).
`COc1ccc(S(=O)(=O)N2CCN(CC(=O)N3CCOCC3)CC2)cc1OC` was tested, and the inhibition was -0.04% (inactive).
With `CC(=O)c1cccc(NC(=O)c2cc(C)nn2-c2ccccc2)c1` the inhibition was -21.8% (inactive).
`O=C(O)c1ccccc1/C=N/Nc1ccc(S(=O)(=O)Nc2ccc(Cl)cc2)cc1[N+](=O)[O-]` was tested, and the inhibition was -7.5% (inactive).
`CC(=O)N1Cc2ccccc2CC1C(=O)O` (stereo not given) was tested, and the inhibition was 12.9% (inactive).
`COc1ccccc1/C=C/C(=O)OCC(=O)NC1CCCCCC1` was tested, and the inhibition was -7.74% (inactive).
With `O=C(N/N=C/c1ccccc1O)C1CCCC1` the inhibition was -10.5% (inactive).
In the case of `C=C1CCN([C@H](C(=O)NCc2cc(OC)c(OC)c(OC)c2)C(C)C)S(=O)(=O)c2ccccc21`, the inhibition is reported as -5.59% (inactive).
With `Cc1ncn2cc(-c3ccc(Cl)cc3Cl)[nH]c(=O)c12` the inhibition was -6.56% (inactive).
For `O=C(NNC(=O)c1ccccc1[N+](=O)[O-])Nc1ccccc1C(F)(F)F`, the inhibition was 0.19% (inactive).
`OC1CSc2nc3ccccc3n2C1` (stereo not given) was tested, and the inhibition was -14.6% (inactive).
For `Nc1ccc2nc3c(=O)[nH]c(=S)[nH]c3nc2c1`, the inhibition was 78.4% (active).
With `COc1ccc(C(=O)N(CCN2CCOCC2)CC(=O)NC2CCCC2)cc1OC` the inhibition was -4.37% (inactive).
For `CNC1(c2nnnn2-c2c(C)cccc2C)CCOC(C)(C)C1` (stereo not given), the inhibition was -10.7% (inactive).
For `CCC(=O)N(CCc1ccccc1)Cc1cc2cc(C)ccc2[nH]c1=O`, the inhibition was -1.18% (inactive).
With `COC(=O)CSc1ccc2nnc(CCNS(=O)(=O)c3ccc(C)cc3)n2n1` the inhibition was -10.5% (inactive).
For `CSc1ccc(Cl)c(C(=O)OCC(=O)N2CCNC2=O)c1`, the inhibition was 0.5% (inactive).
In the case of `Cc1ccc(S(=O)(=O)Nc2nc(N)n(-c3ccccc3)n2)cc1`, the inhibition is reported as -3.38% (inactive).
`O=C(COC(=O)c1ccc(F)cc1F)Nc1ncccn1` was tested, and the inhibition was 87% (active).
With `COc1cccc(Cn2cc(/C=N/NC(=O)c3cc(O)cc(O)c3)c3ccccc32)c1` the inhibition was -15.4% (inactive).
In the case of `COc1ccc(C2C3=C(OC(C)=O)c4ccccc4C3=Nc3c2c(=O)n(C)c(=O)n3C)cc1` (stereo not given), the inhibition is reported as -10.3% (inactive).
With `COc1ccc2oc(=O)cc(-c3cc4ccccc4o3)c2c1` the inhibition was -1.71% (inactive).
For `NS(=O)(=O)c1cccc(NC(=O)COC(=O)/C=C/c2ccco2)c1`, the inhibition was 26.2% (inactive).
`COc1ccc2[nH]c3c(C)c4cc[n+](C)cc4c(C)c3c2c1` was tested, and the inhibition was 64.5% (active).
For `COc1cc2c(cc1OC)C1C(=O)c3cc(OS(C)(=O)=O)c(OC)cc3C1N(C)C2=O` (stereo not given), the inhibition was 7.12% (inactive).
For `Cc1cc(=O)oc2c1c(C)nn2-c1ccc(Cl)cc1`, the inhibition was -6.94% (inactive).
With `O=C(c1ccc2c(c1)OCO2)N1CCN(C(=O)c2ccco2)CC1` the inhibition was -10.7% (inactive).
For `CCC(C)NC(=O)/C=C/c1ccc(S(=O)(=O)NCc2ccco2)cc1` (stereo not given), the inhibition was 6.25% (inactive).
`C[C@@H]1CN([C@@H](C)CO)C(=O)c2cc(NC(=O)C3CC3)ccc2O[C@H]1CN(C)C` was tested, and the inhibition was -8.19% (inactive).
With `Cc1cccc(N=Nc2c(O)[nH]c3ccc(F)cc23)c1` the inhibition was -10.6% (inactive).
For `Cc1cc(/C=C2/SC(=O)N(CC(=O)N3CCCC3)C2=O)c(C)n1C`, the inhibition was -10.3% (inactive).
With `C=C1c2cccc(OC)c2O[C@H](C(=O)OCC)[C@@H]1CCCCCC` the inhibition was 101% (active).
For `COc1cccc(NC(=O)CCNS(=O)(=O)c2ccc3c(c2)oc(=O)n3C)c1`, the inhibition was 6.79% (inactive).
`N#CCC(=O)Nc1ccc(C(=O)OCC(=O)Nc2sc3c(c2C#N)CCCC3)cc1` was tested, and the inhibition was 1.62% (inactive).
`Nc1nc(NCC(=O)O)nc(N2CCCCCC2)c1[N+](=O)[O-]` was tested, and the inhibition was 6.19% (inactive).
In the case of `Cc1c(-c2nn(C)c(=O)c3ccccc23)oc2ccc(F)cc2c1=O`, the inhibition is reported as 3.62% (inactive).
For `CC1CC(c2ccccc2)n2nc(NC(=O)c3cccs3)nc2N1` (stereo not given), the inhibition was 2.86% (inactive).
In the case of `C=CC1=C(C(=O)O)N2C(=O)[C@@H](NC(=O)/C(=N/OCC(=O)O)c3csc(N)n3)[C@H]2SC1`, the inhibition is reported as 65.5% (active).
With `CSc1ccc(C#N)cc1NC(=O)c1cccc(Cl)c1` the inhibition was -21.5% (inactive).
In the case of `CCCCCN1CC(O)=C(c2ccccc2)C1=N`, the inhibition is reported as -2.2% (inactive).
With `Cc1ccc(-c2noc(C3CCCN(C(=O)c4cccc(Cl)c4)C3)n2)o1` (stereo not given) the inhibition was -1.22% (inactive).
With `CO/N=C(\C(=O)N[C@@H]1C(=O)N2C(C(=O)O)=C(COC(C)=O)CS[C@H]12)c1csc(N)n1` (stereo in doubt) the inhibition was 69.7% (active) and 11.4% (inactive) and 72.2% (active).
In the case of `CCCCCC(=O)Nc1ccc(S(=O)(=O)Nc2ccc(Cl)nn2)cc1`, the inhibition is reported as 4.6% (inactive).
In the case of `C=CCn1c(=S)[nH]c2scc(-c3ccco3)c2c1=O`, the inhibition is reported as 67.9% (active).
`O=c1[nH]n(-c2ccc([N+](=O)[O-])cc2)c(=O)c2ccccc12` was tested, and the inhibition was 52.1% (active).
For `Cc1ccc(OCC(=O)NCCCNC(=O)c2cccnc2)cc1C`, the inhibition was 3.67% (inactive).
In the case of `CCOC(=O)c1c(NC(=O)CNC2CCCc3ccccc32)sc(C(N)=O)c1C` (stereo not given), the inhibition is reported as -9.44% (inactive).
With `CCCCCN1CC(O)=C(c2nc(-c3ccc(Cl)cc3)cs2)C1=N` the inhibition was 94.9% (active).
For `Cc1nn(CC(=O)Nc2ccc3c(c2)OCO3)c(C)c1[N+](=O)[O-]`, the inhibition was 0.9% (inactive).
For `COc1ccccc1CNC(=O)c1ccc(CS(=O)(=O)c2ccccc2)o1`, the inhibition was -4.06% (inactive).
In the case of `C#CCOCCOCCOCCNc1nc(N2CCN(C(=O)Cn3cc(CCO)nn3)CC2)nc(N2CCN(C(=O)Cn3cc(CCCN=C(N)N)nn3)CC2)n1`, the inhibition is reported as 4.14% (inactive).
`O=S1(=O)CC/C(=N\Nc2ccc(F)cc2)c2ccsc21` was tested, and the inhibition was -1.87% (inactive).
With `C/C(=N\Nc1ncc(Cl)cc1Cl)c1ccc(S(=O)(=O)NCc2ccco2)cc1` the inhibition was -6.85% (inactive).
In the case of `CCOc1cc(/C=C2\C(=N)N3N=C(C)SC3=NC2=O)ccc1OCCOc1ccccc1`, the inhibition is reported as -5.68% (inactive).
With `COc1ccccc1OCCOc1ccc(/C=C2\C(=N)N3N=C(C)SC3=NC2=O)cc1` the inhibition was -7.04% (inactive).
For `O=C(CCNC(=O)c1ccccc1)NN=Cc1ccc(Br)o1`, the inhibition was 70.2% (active).
For `CN(CCc1ccccn1)S(=O)(=O)c1ccc2c3c(cccc13)C(=O)N2`, the inhibition was 0.36% (inactive).
With `O=C(Nc1cccnc1)c1cc2cc(Br)ccc2oc1=O` the inhibition was 101% (active).
With `CCCCSc1nnc(-c2ccc(C)cc2)o1` the inhibition was 81.5% (active).
In the case of `COc1ccc(Cl)cc1NC(=O)CCS(=O)(=O)c1cc2c(cc1C)NC(=O)CO2`, the inhibition is reported as -1.24% (inactive).
In the case of `Cn1c(N)c(C(=O)COC(=O)c2ccc3ccccc3c2)c(=O)n(C)c1=O`, the inhibition is reported as 53% (active).
For `C#CCOCCOCCOCCNc1nc(N2CCN(C(=O)C([C@@H](C)O)n3cc([C@@H](N)CCCCN)nn3)CC2)nc(N2CCN(C(=O)[C@H](CCCCN)n3cc(CN)nn3)CC2)n1` (stereo not given in full), the inhibition was -0.3% (inactive).
For `Cc1nnc(SCC(=O)Nc2ccc(S(=O)(=O)Nc3ccc(Cl)nn3)cc2)s1`, the inhibition was 79.2% (active).
In the case of `O=C(CCNC(=O)c1ccccc1Cl)NN=Cc1ccco1`, the inhibition is reported as 10.6% (inactive).
In the case of `CCc1ccc(C(=O)N2CCN(S(=O)(=O)c3sc(C(=O)O)c(C)c3C(=O)O)CC2)cc1`, the inhibition is reported as 11.9% (inactive).
For `Clc1ccc(Cn2ncc3c(NCc4cccnc4)ncnc32)cc1`, the inhibition was 2.57% (inactive).
For `CN(C)[C@@H]1C(=O)C(C(N)=O)=C(O)[C@@]2(O)C(=O)C3=C(O)c4c(O)ccc(Cl)c4[C@@H](O)[C@H]3C[C@@H]12`, the inhibition was -6.29% (inactive).
With `C[C@H](NC(=O)c1nc[nH]c1C(=O)NCC(=O)OC(C)(C)C)C(=O)OCc1ccccc1` the inhibition was -3.03% (inactive).
In the case of `Cc1ccc(CNC(=O)C(=O)c2cn(CC(=O)N3CCCC3)c3ccccc23)cc1`, the inhibition is reported as -10.2% (inactive).
In the case of `O=C(NN1C(=O)C2C3C=CC(O3)C2C1=O)c1ccncc1` (stereo not given), the inhibition is reported as 0.55% (inactive).
For `Cc1cc(C)n2nc(SCC(=O)NC(=O)NCc3ccco3)nc2n1`, the inhibition was 7.37% (inactive).
`COc1cccc(CC(=O)OCC(=O)NCc2ccc3c(c2)OCO3)c1` was tested, and the inhibition was 64.5% (active).
In the case of `CCOC(=O)C1=C(NC(=S)NC(=O)c2ccccc2)c2ccccc2CC1(C)C`, the inhibition is reported as -6.2% (inactive).
For `N#CCC(=O)N/N=C/c1ccc(SCC(=O)Nc2ccccc2)o1`, the inhibition was -8.26% (inactive).
In the case of `CC(C)CCOc1ccc(C(=O)C[N+]2(C)CCOCC2)cc1`, the inhibition is reported as 51% (active).
With `COc1ccc(C(=O)C2CCCN(Cc3cccn3-c3ccccn3)C2)c(C)c1` (stereo not given) the inhibition was -4.92% (inactive).
For `CCc1ccc(NC(=O)CS(=O)CC(=O)NCCCc2ccccc2)cc1` (stereo not given), the inhibition was 93.4% (active).
`COc1ccc(CNS(=O)(=O)c2cc(-c3cc(C)no3)ccc2C(C)C)cc1` was tested, and the inhibition was -11% (inactive).
With `COCCOC(=O)C1=C(C)NC(=O)NC1c1cc2c(cc1Br)OCO2` (stereo not given) the inhibition was -6.54% (inactive).
`C/C=C\C=C\C(=O)N1CC2(CC(c3cccc(NC(=O)/C(C)=C\C)c3)=NO2)C[C@H]1C(N)=O` (stereo not given in full) was tested, and the inhibition was 34.8% (inactive).
In the case of `COc1ccccc1CN(C)C(=O)C1(c2ccc(Cl)cc2)CC1`, the inhibition is reported as -10.7% (inactive).
